# Paper PMC5434479 (Inorganic Chemistry, 2017)
# Where two headings read alike, the source gives them in different places.
# Columns and labels:
# [1] = system: human lung adenocarcinoma epithelial (A549) cells; assay: MTS antiproliferation assay, A549 cells; format: cell-based; conditions: for IC50: read-out: IC50 ± SE
# Procedure, shortened: (§1)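 Culture was at 37 °C, 5% CO2: A549 in RPMI 1640, MCF-7 and MRC-5 in DMEM, each with 10% FCS, 2 mM L-glutamine and penicillin/streptomycin. Seeding per 100 μL was 8 × 10^3 (A549, MCF-7) or 2 × 10^3 (MRC-5). Compound in DMSO was diluted 100-fold into wells (1% DMSO final), tested at several concentrations in triplicate for 72 h. MTS reagent was added for 4 h, then A490 read; IC50 calculated.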
# [2] = system: human promyelocytic leukemia (HL60) cells; assay: MTS antiproliferation assay, HL60 cells; format: cell-based; conditions: for IC50: read-out: IC50 ± SE; for cell viability: HL60, 1 μM; for cell viability / inhibition of HL60 cell proliferation (in words): 72 h; for inhibition of HL60 cell proliferation (in words): HL60, 10 μM
# Procedure, shortened: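 HL60 cells were kept in RPMI 1640 with 10% FCS, 2 mM L-glutamine and penicillin/streptomycin at 37 °C, 5% CO2, and seeded at 3 × 10^4 per 100 μL. Compound predissolved in DMSO was diluted 100-fold into wells (1% DMSO final). Wells received 10 or 1 μM, or a concentration series, in triplicate for 72 h. MTS reagent was added for 4 h, then absorbance read at 490 nm. Screening data were averaged over three experiments; IC50 calculated.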
# [3] = system: human fetal lung fibroblast (MRC-5) cells; assay: MTS antiproliferation assay, MRC-5 healthy fibroblasts; format: cell-based; conditions: for IC50: read-out: IC50 ± SE; for times less toxic toward healthy fibroblasts (MRC-5) than toward HL60 and MCF-7: MRC-5 versus HL60 and MCF-7
# Procedure, shortened: as §1
# [4] = system: human breast adenocarcinoma (MCF-7) cells; assay: MTS antiproliferation assay, MCF-7 cells; format: cell-based; conditions: for IC50: read-out: IC50 ± SE
# Procedure, shortened: as §1
# [5] = system: double-stranded DNA; assay: FRET DNA-melting assay, double-stranded DNA; format: binding; conditions: double-stranded DNA 0.2 μM, 50 equiv (10 μM), pH 7.2
# Procedure, shortened: (§2)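 FAM/TAMRA-labelled oligonucleotides were annealed in 10 mM sodium cacodylate with 100 mM NaCl. Buffer was pH 5.5 and 6.0 for hTeloC and pH 7.2 for hif-1α, hTeloG and duplex. Final DNA was 0.2 μM, with compound added at 1:10 by volume. DMSO-matched DNA controls ran in each run. Melting curves were recorded by real-time PCR machine, excitation 470 nm and detection 510 nm. Mean and SD of three experiments.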
# [6] = system: G-quadruplex-forming sequence from the human telomere (hTeloG); assay: FRET DNA-melting assay, hTeloG; format: binding; conditions: hTeloG G-quadruplex 0.2 μM, 50 equiv (10 μM), pH 7.2
# Procedure, shortened: as §2
# [7] = system: i-motif-forming sequence from the promoter region of the oncogene hif-1α; assay: FRET DNA-melting assay, hif-1α i-motif; format: binding; conditions: hif-1α i-motif 0.2 μM, 50 equiv (10 μM), pH 7.2
# Procedure, shortened: as §2
# [8] = system: human telomeric i-motif sequence (hTeloC); assay: FRET DNA-melting assay, hTeloC; format: binding; conditions: pH 5.5 and pH 6.0; for interaction in preliminary screening (in words): hTeloC i-motif 0.2 μM, 50 equiv (10 μM); for stabilization of telomeric i-motif, pH 6.0 versus pH 5.5 (in words): hTeloC
# Procedure, shortened: as §2
# [9] = target: MDM2–p53 interaction (human MDM2 protein, residues 17–125) (Homo sapiens, UniProt Q00987); assay: Fluorescence polarization assay of MDM2–p53 interaction; format: binding; conditions: for disruption of MDM2–p53 interaction in screening (in words): 100 μM
# Procedure, shortened: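 Compound in DMSO was added at 1:10. Positive control was wild-type p53 peptide (15–27) at 400 μM final, negative control DMSO, each in triplicate. Plates were incubated 30 min at room temperature and read by polarisation at 490/520 nm, with total fluorescence checked. IC50 came from log(inhibitor) versus response, variable slope.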
# [10] = system: MCF-7 cells; assay: Cellular uptake, gold content by ICP-MS, MCF-7 cells; format: cell-based, human; conditions: MCF-7, 1 μM, 6 h
# [11] = system: A549 cells; assay: Cellular uptake, gold content by ICP-MS, A549 cells; format: cell-based, human; conditions: A549, 10 μM, 6 h
# [12] = Reaction with glutathione monitored by 1H NMR; format: physicochemical; conditions: equimolar GSH (10 mM) in DMSO-d6, room temperature, 6 days
# [13] = target: MDM2 (Homo sapiens, UniProt Q00987); assay: STD NMR binding to MDM2; conditions: 13.5 μM MDM2, 500 μM compound, 1% DMSO-d6, 25 °C
# Procedure, shortened: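 STD NMR at 800 MHz used a pseudo-2D sequence with spoil pulses. Protein was saturated by cascades of 49 ms Gaussian pulses, 1 ms apart, on-resonance at 0 ppm and off-resonance at 40 ppm. Saturation lasted 4 s for binding detection and 0.5 s for epitope mapping, 1024 scans each. Blank runs without protein were done. Epitope values were normalised to the most intense proton as 100%.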
# Sequence of MDM2–p53 interaction (human MDM2 protein, residues 17–125) (Q00987 17-125): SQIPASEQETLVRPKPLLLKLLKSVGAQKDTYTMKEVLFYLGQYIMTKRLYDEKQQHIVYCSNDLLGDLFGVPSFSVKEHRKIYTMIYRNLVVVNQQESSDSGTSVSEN
# Sequence of MDM2 (Q00987 whole entry): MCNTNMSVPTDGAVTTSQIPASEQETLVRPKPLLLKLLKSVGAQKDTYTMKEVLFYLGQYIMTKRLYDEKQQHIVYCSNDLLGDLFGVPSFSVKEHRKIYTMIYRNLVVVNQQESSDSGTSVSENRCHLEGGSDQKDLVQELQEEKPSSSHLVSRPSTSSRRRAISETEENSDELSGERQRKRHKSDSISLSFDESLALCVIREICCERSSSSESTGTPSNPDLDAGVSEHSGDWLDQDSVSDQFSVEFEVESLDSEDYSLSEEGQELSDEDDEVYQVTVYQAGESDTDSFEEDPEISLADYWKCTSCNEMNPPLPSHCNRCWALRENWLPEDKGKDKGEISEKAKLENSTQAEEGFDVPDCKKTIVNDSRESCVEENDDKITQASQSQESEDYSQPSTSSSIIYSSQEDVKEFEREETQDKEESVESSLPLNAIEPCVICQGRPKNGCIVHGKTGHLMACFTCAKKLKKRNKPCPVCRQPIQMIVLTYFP
Molecule,"IC50 ([1]; A549, 72 h incubation, MTS) [µM]","IC50 ([2]; HL60, 72 h incubation, MTS) [µM]","IC50 ([3]; MRC-5, 72 h incubation, MTS) [µM]","IC50 ([4]; MCF-7, 72 h incubation, MTS) [µM]",interaction in preliminary screening (in words) [6],cell viability [2],inhibition of HL60 cell proliferation (in words) [2],interaction in preliminary screening (in words) [7],interaction in preliminary screening (in words) [8],disruption of MDM2–p53 interaction in screening (in words) [9],cell uptake (in words) [10],times less toxic toward healthy fibroblasts (MRC-5) than toward HL60 and MCF-7 [3],"stabilization of telomeric i-motif, pH 6.0 versus pH 5.5 (in words) [8]",cell uptake (in words) [11],further results
"Nc1nc2nc[nH]c2c(=S)[nH]1 [Compound 6-TG, 6-thioguanine, reference compound]",–,–,–,–,–,–,–,–,–,–,–,–,–,–,"IC50 ([1]; Homo sapiens, A549, 72 h): > 50 µM; IC50 ([2]; Homo sapiens, HL-60, 72 h): 0.98 ± 0.07 µM; IC50 ([3]; Homo sapiens, MRC5, 72 h): > 50 µM; IC50 ± SE ([3]; MRC-5, 72 h incubation, MTS): nontoxic; IC50 ([4]; Homo sapiens, MCF7, 72 h): 0.42 ± 0.13 µM"
"N.N.[Cl][Pt][Cl] [cisplatin, cis-diamminedichloroplatinum(II), reference compound]",33.7 ± 3.7,3.7 ± 0.25,10.7 ± 3,21.2 ± 3.9,–,–,–,–,–,–,–,–,–,–,–
(C^N^pz^N)Au(6-thioguanine) [Compound 4],29 ± 1.8,0.9 ± 0.22,4.3 ± 0.7,0.78 ± 0.11,did not show any interaction,60%,completely inhibited cell proliferation,did not show any interaction,did not show any interaction,–,–,–,–,–,interaction in preliminary screening (in words) [5]: did not show any interaction
"[(C^N^pz^N)Au(1,3,7,9-tetramethylxanthin-8-ylidene)]BF4 [Compound 3]",> 50,4.05 ± 0.43,17.6 ± 1.9,7.9 ± 0.13,good interactions,nontoxic,completely inhibited cell proliferation,good interactions,good interactions,only compounds 1 and 2 appeared to disrupt,poorly taken up,2–4,does not show any particular difference,poorly taken up,–
"[(C^N^pz^N)Au(1,3-dimethylbenzimidazol-2-ylidene)]PF6 [Compound 2]",7.8 ± 1.3,0.31 ± 0.15,1.4 ± 0.4,0.56 ± 0.02,good interactions,22%,completely inhibited cell proliferation,good interactions,good interactions,appeared to disrupt the MDM2–p53 interaction,highest concentrations,2–4,stabilize the telomeric i-motif structure at pH 6.0 more efficiently than at pH 5.5,much higher uptake,"times more toxic than cisplatin ([1]; A549, ratio of IC50 values): 4; toxicity relative to (benzimidazolylidene)AuCl ([1]; A549, comparator value ref 25b): more than twice as toxic; IC50 ([9]; 10 nM HDM2 and tagged peptide, pH 7.4): 31.1 ± 1.1 µM; stability toward GSH [12]: high stability; binding to MDM2 in solution (in words) [13]: clearly confirmed the binding; times more potent than 3 ([4]; MCF-7, ratio of IC50 values): up to 14; times more toxic than (benzimidazolylidene)AuCl ([4]; MCF-7, comparator value ref 44): more than 10; intracellular gold concentration, times higher than that of 1 [11]: ~4; intracellular gold concentration, times higher than that of 3 [11]: ~11"
